Tests used:
[1] = Inhibition of Plasmodium falciparum falcipain 2 using substrate benzoxycarbonyl-Leu-Arg-7-amino-4-methyl-coumarin preincubated for 30 mins before substrate addition by fluorescence assay
How it was run: (§1)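 Recombinant enzyme (1 nM) incubated with inhibitor at varied concentrations (from 10 mM DMSO stocks) in 100 mM sodium acetate pH 5.5, 10 mM DTT, 30 min at room temperature. Substrate then added at 25 μM final. Fluorescence monitored continuously for 30 min at room temperature; IC50 from curve fitting. FP3 tested only for compounds with FP2 IC50 < 50 μM.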

Plasmodium falciparum = experiment: Antiplasmodial activity against chloroquine-resistant blood-stage Plasmodium falciparum W2 after 48 hrs by flow cytometric analysis; type: functional, organism-based; details: W2, 48 h
How it was run: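 Synchronized ring-stage W2 parasites cultured 48 h with multiple compound concentrations (from 1000× DMSO stocks) in RPMI 1640 with 10% human serum or 0.5% Albumax. Cells then fixed in 1% formaldehyde/PBS pH 7.4 for 48 h at room temperature and stained with YOYO-1 (1 nM) in 0.1% Triton X-100. Parasitemia read by flow cytometry. IC50 taken from percent-of-control parasitemia curves, R2 >0.95.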

Heme = experiment: Inhibition of heme polymerization at 1 mM after 48 hrs by spectrophotometry relative to chloroquine
How it was run: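 Hemin chloride in DMSO (5.2 mg/mL) mixed with compound in DMSO (0.1–1 mM), in triplicate; water or DMSO as negative control, 1 mM CQ as positive. β-hematin formation started with 0.2 M acetate buffer pH 4.4, then 48 h at 37 °C. Pellet washed with DMSO, dissolved in 0.2 M NaOH, diluted 1:6 in 0.1 M NaOH, read at 405 nm.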

[2] = Inhibition of Plasmodium falciparum falcipain 3 using substrate benzoxycarbonyl-Leu-Arg-7-amino-4-methyl-coumarin preincubated for 30 mins before substrate addition by fluorescence assay; how it was run: as §1

Structure (SMILES)	IC50 [1] [µM]	IC50 (Plasmodium falciparum) [µM]	inhibition (Heme) [%]	IC50 [2] [µM]
Cc1ccc(/C=C/C(=O)N[C@H](CC(C)C)C(=O)N[C@H](CCc2ccccc2)C(=O)Nc2ccnc3cc(Cl)ccc23)cc1	> 50	1.96	> 75	
O=C(/C=C/c1ccc(F)cc1)Nc1ccnc2cc(Cl)ccc12	> 50	> 10	< 50	
CC(C)C[C@@H](NC(=O)/C=C/c1cccc(F)c1)C(=O)N[C@H](CCc1ccccc1)C(=O)Nc1ccnc2cc(Cl)ccc12	23.1	5.43	< 50	> 50
CC(C)C[C@@H](NC(=O)/C=C/c1ccc([N+](=O)[O-])cc1)C(=O)N[C@H](CCc1ccccc1)C(=O)Nc1ccnc2cc(Cl)ccc12	> 50	1.23	> 75	
CC(C)C[C@@H](NC(=O)/C=C/c1ccc(C(C)C)cc1)C(=O)N[C@H](CCc1ccccc1)C(=O)Nc1ccnc2cc(Cl)ccc12	> 50	0.83	< 50	
O=C(/C=C/c1ccccc1)Nc1ccnc2cc(Cl)ccc12	> 50	> 10	< 50	
CC(C)c1ccc(/C=C/C(=O)Nc2ccnc3cc(Cl)ccc23)cc1	> 50	> 10	< 50	
CC(C)C[C@H](NC(=O)/C=C/c1ccccc1)C(=O)N[C@@H](CCc1ccccc1)C(=O)Nc1ccnc2cc(Cl)ccc12	50	8		
O=C(/C=C/c1cccc([N+](=O)[O-])c1)Nc1ccnc2cc(Cl)ccc12	14.2	> 10	< 50	> 50
CC(C)C[C@@H](NC(=O)/C=C/c1ccc(Br)cc1)C(=O)N[C@H](CCc1ccccc1)C(=O)Nc1ccnc2cc(Cl)ccc12	48.3	2.55	< 50	> 50
COc1ccc(/C=C/C(=O)N[C@H](CC(C)C)C(=O)N[C@H](CCc2ccccc2)C(=O)Nc2ccnc3cc(Cl)ccc23)cc1	> 50	10.8	50	
O=C(/C=C/c1ccccc1[N+](=O)[O-])Nc1ccnc2cc(Cl)ccc12	23.6	> 10	< 50	> 50
CC(C)C[C@@H](NC(=O)/C=C/c1ccc(Cl)cc1)C(=O)N[C@H](CCc1ccccc1)C(=O)Nc1ccnc2cc(Cl)ccc12	> 50	2.89	< 50	
O=C(/C=C/c1ccc(Br)cc1)Nc1ccnc2cc(Cl)ccc12	33.1	> 10	< 50	> 50
C[C@@H]1CC[C@H]2[C@@H](C)C(=O)O[C@@H]3O[C@@]4(C)CC[C@@H]1[C@]32OO4 [ARTEMISININ]		0.00876		
O=C(/C=C/c1cccc(F)c1)Nc1ccnc2cc(Cl)ccc12	> 50	> 10	< 50	
Cc1ccc(/C=C/C(=O)Nc2ccnc3cc(Cl)ccc23)cc1	28.5	> 10	< 50	> 50
CC(C)C[C@H](NC(=O)[C@H]1O[C@@H]1C(=O)O)C(=O)NCCCCN=C(N)N [E-64]	0.0246			
COc1ccc(/C=C/C(=O)Nc2ccnc3cc(Cl)ccc23)cc1	> 50	> 10	< 50	
CC(C)C[C@@H](NC(=O)/C=C/c1ccccc1)C(=O)N[C@H](CCc1ccccc1)C(=O)Nc1ccnc2cc(Cl)ccc12	19.6	4.89	< 50	> 50
O=C(/C=C/c1ccc([N+](=O)[O-])cc1)Nc1ccnc2cc(Cl)ccc12	> 50	> 10	< 50	
O=C(/C=C/c1ccc(Cl)cc1)Nc1ccnc2cc(Cl)ccc12	41.3	> 10	< 50	> 50
CC(C)C[C@@H](NC(=O)/C=C/c1ccc(F)cc1)C(=O)N[C@H](CCc1ccccc1)C(=O)Nc1ccnc2cc(Cl)ccc12	50	4.67	< 50	
CCN(CC)CCCC(C)Nc1ccnc2cc(Cl)ccc12 (centres undefined)			> 75	
CC(C)C[C@@H](NC(=O)/C=C/c1ccccc1[N+](=O)[O-])C(=O)N[C@H](CCc1ccccc1)C(=O)Nc1ccnc2cc(Cl)ccc12	> 50	1.66	50	
CC(C)C[C@@H](NC(=O)/C=C/c1ccc(N)cc1)C(=O)N[C@H](CCc1ccccc1)C(=O)Nc1ccnc2cc(Cl)ccc12	20.3	3.28	> 75	> 50
CC(C)C[C@@H](NC(=O)/C=C/c1cccc([N+](=O)[O-])c1)C(=O)N[C@H](CCc1ccccc1)C(=O)Nc1ccnc2cc(Cl)ccc12	28.1	2.1	< 50	> 50
